High-throughput results (PubChem BioAssay)
A selection: hits, their analogues and other compounds. The true share with any hit is near 1%.
procasp3 activ = procaspase-3 (human) activation; P42574; recombinant procaspase-3 D3A, Ac-DEVD-pNA absorbance 405 nm; activation, % at 8.5 µM; actives 0.11% (n = 330,000);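 active = activation above the mean of all tested compounds plus 3 SD, cut at about 21% in these data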;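 also: 0% = DMSO alone and 100% = DMSO wells spiked with extra 5 µM PC-3 D3A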
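Test system: Procaspase-3 D3A mutant; medium: Zinc-free HEPES/NaCl buffer with 0.01% Triton X-100 at pH 7.4; reagent: DEVD-pNA substrate; doses: one concentration, 8.5 µM nominal, 0.8% DMSO; times: 1 h preincubation plus 2 h reaction at 25 °C; signal: Epi-absorbance at 405 nm of released p-nitroaniline, 0 and 120 min; replicates: singlicate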
PME-1 inh = blocks human protein phosphatase methylesterase 1. Q9Y570. recombinant PME-1, FP-Rh probe fluorescence polarization. inhibition, % at 5.9 µM. actives 0.53% (n = 320,000);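 active = inhibition above the campaign mean of all compounds plus 3 SD, cut at about 26% in these data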;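 also: competitive labeling of PME-1 active site by serine hydrolase directed probe; 0% = PME-1 with DMSO and 100% = wells lacking PME-1 enzyme; inhibitors block probe labeling so polarization falls and inhibition rises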
LYPLA2 counter = LYPLA2 (human) inhibition in PME1 counter-screen | recombinant LYPLA2, FP-Rh probe fluorescence polarization | inhibition, % at 5.9 µM | actives 0.38% (n = 320,000);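 active = inhibition above the screen-wide mean plus 3 SD, limit set per campaign, cut at about 26% in these data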;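 also: 0% = LYPLA2 with DMSO and 100% = wells lacking LYPLA2 enzyme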
Target sequence (O95372 whole entry, looked up): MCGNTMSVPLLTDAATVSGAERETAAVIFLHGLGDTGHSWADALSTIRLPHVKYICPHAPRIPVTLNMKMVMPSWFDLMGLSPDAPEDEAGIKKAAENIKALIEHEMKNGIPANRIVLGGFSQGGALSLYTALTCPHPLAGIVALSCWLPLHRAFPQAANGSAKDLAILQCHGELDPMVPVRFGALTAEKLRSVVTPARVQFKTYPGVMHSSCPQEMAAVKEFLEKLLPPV
LYPLA1 inh = counter-screen for PME1 inhibitors: inhibitors of human LYPLA1 | inhibition, % at 5.9 µM | recombinant LYPLA1, FP-Rh probe fluorescence polarization | actives 0.16% (n = 320,000);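 active = inhibition above the mean of all tested compounds plus 3 SD, set per campaign, cut at about 14% in these data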;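 also: inhibitors block serine hydrolase probe labeling of LYPLA1 so polarization falls; 0% = enzyme with DMSO and 100% = wells lacking LYPLA1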
procasp7 counter = activates human procaspase-7, counter-screen for procaspase-3 activators; actives 0.093% (n = 330,000); P55210; activation, % at 8.5 µM; recombinant procaspase-7, Ac-DEVD-pNA absorbance 405 nm; D23A/D198A/D206A triple mutant, cannot self-cleave; scale: DMSO 0, 5 µM enzyme 100;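 active = percent activation above the screen-wide mean plus 3 SD, cut at about 25% in these data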
Target sequence (P55210 whole entry D23A/D198A/D206A): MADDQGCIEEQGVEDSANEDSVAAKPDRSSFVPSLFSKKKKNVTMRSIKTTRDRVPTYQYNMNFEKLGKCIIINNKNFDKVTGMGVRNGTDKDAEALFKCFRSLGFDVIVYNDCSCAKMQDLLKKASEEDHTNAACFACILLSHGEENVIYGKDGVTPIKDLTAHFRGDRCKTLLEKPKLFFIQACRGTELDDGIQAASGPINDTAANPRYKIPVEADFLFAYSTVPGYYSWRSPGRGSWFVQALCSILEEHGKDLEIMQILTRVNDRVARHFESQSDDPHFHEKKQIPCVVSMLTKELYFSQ
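signal = Epi-absorbance of released pNA at 405 nm, two timepoints | assay system = Uncleavable procaspase-7 mutant enzyme | reagent = Ac-DEVD-pNA substrate, 400 µM as added | times = 1 h enzyme–compound preincubation and 2 h substrate reaction, both 25 °C | benchmarks = low DMSO alone, high DMSO plus 5 µM PC-7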
Fam108B counter = blocks mouse Fam108B hydrolase in RBBP9 counter-screen; actives 0.33% (n = 300,000); recombinant Fam108B, FP-Rh probe fluorescence polarization; inhibition, % at 9.51 µM;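 active = inhibition above the screen mean inhibition plus 3 SD, computed separately per campaign, cut at about 18% in these data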;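 also: inhibitors lower polarization as less probe binds the enzyme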
* marks the source's active call; other numbers are inactive results; / = no result given.

SMILES | procasp3 activ | PME-1 inh | LYPLA2 counter | LYPLA1 inh | procasp7 counter | Fam108B counter
O=C(c1cccs1)N1CCC(c2nc3c(nnn3Cc3ccccc3Cl)c(=O)[nH]2)CC1 | 12 | 28* | 0 | 0 | 8 | -1
Cc1cc(C)nc(/N=C(\N)Nc2ccc(OCc3ccccc3)cc2)n1 | 7 | -6 | 30* | 6 | 4 | 3
C=CCOC(=O)C1=C(C)NC(SCC(N)=O)=C(C#N)C1c1ccc(C)cc1 (stereo not given) | -3 | -12 | -3 | -4 | 5 | -3
O=C(NCc1cccc(C(F)(F)F)c1)c1cc(Cl)cc(Cl)c1 | 1 | -7 | -12 | -10 | 36* | -9
Cc1ccc(NC(=O)CC(C)CC(=O)NCc2ccccc2)cc1Cl (stereo not given) | 1 | -6 | 6 | 0 | 15 | 0
CN1C(=O)NC(c2ccccc2[N+](=O)[O-])C2=C1CC(C)(C)CC2=O (stereo not given) | 9 | -4 | -3 | -3 | 9 | -7
COc1ccc(OC)c(NC(=O)Nc2nnc(N3CCC(C)CC3)s2)c1 | 6 | 29* | -11 | -4 | 5 | 2
O=C(C1CCN(S(=O)(=O)c2cccc3cccnc23)CC1)N1CCn2c1nc1ccccc12 | 2 | 28* | -5 | 2 | 3 | 1
COC(=O)c1cc(C(=O)N2CCN(C(=O)c3ccco3)CC2)cc([N+](=O)[O-])c1 | 7 | 4 | 8 | -1 | 0 | -1
COc1ccc(NC(=O)C2CCN(C(=O)c3cccs3)CC2)cc1OC | 6 | 32* | 1 | 1 | -1 | 2
O=C(CN1CCC(c2nc3ccccc3s2)CC1)NCc1cccs1 | 3 | 40* | -3 | -1 | -6 | 0
NS(=O)(=O)c1ccc(CCNC(=O)COC(=O)/C=C/c2cc(Br)ccc2F)cc1 | 5 | / | / | / | 16 | /
COc1ccc(S(=O)(=O)N2CCCCCC2)cc1C(=O)Nc1cc(C)ccn1 | 1 | 1 | -6 | -6 | 1 | /
Cc1c(C(=O)O)cccc1-c1ccc(/C=N/n2cnnc2)o1 | 3 | 0 | 8 | 1 | 1 | 1
COc1ccc(C2NC(=O)c3ccccc3N2)cc1OC (stereo not given) | 8 | 1 | 3 | 2 | -4 | 1
COc1cc(OC)c(NC(=O)Nc2ccc(OC)c(OC)c2)cc1Cl | 3 | -6 | 0 | -2 | 11 | -6
C[C@H](CO)N1C[C@H](C)[C@@H](CN(C)C(=O)NC2CCCCC2)Oc2ccc(NC(=O)Cc3ccccc3)cc2C1=O | 2 | / | / | / | 9 | /
COc1cc(C2Nc3cccc4cccc(c34)N2)cc(OC)c1O | -6 | 48* | 10 | -15 | -3 | 41*
CCN(c1ccccc1)S(=O)(=O)c1ccc(OC)c(NC(=O)CNCCc2ccccc2)c1 | 1 | 28* | 3 | -2 | 8 | -3
Cc1[nH]c2ccccc2c1/C=N/NC(=O)c1cc(-c2ccncc2)nc2ccccc12 | 2 | 26* | -1 | -12 | -2 | 16
CCOC(=O)c1nc(Nc2ccccc2)c2ccccc2n1 | 3 | 2 | 7 | 0 | -7 | 3
COc1cc2c(C#N)c(N3CCc4ccccc4C3)nc(N)c2c(N)n1 | -6 | 39* | -6 | -2 | -14 | 15
Cc1cc(C)c2[nH]c(O)c(N=NC(=O)c3cc4c(s3)CCCC4)c2c1 | -2 | 26* | -3 | 2 | -5 | 0
Cc1ccc(Nc2c([N+](=O)[O-])ccc3c2=NC2(CCCCC2)N=3)cc1 | 2 | 31* | 14 | 1 | 4 | 16
COc1cc(C2Nc3cccc4cccc(c34)N2)ccc1OC(C)=O | 8 | 16 | -1 | -8 | -1 | 22*
SMILES | procasp3 activ | PME-1 inh | LYPLA2 counter | LYPLA1 inh | procasp7 counter | Fam108B counter
Cc1ccc(-c2c(C(=O)N/N=C/c3c[nH]c4ccccc34)nnn2-c2nonc2N)cc1 | 10 | 27* | 7 | -8 | -1 | 8
COC(=O)c1ccc(C2Nc3cccc4cccc(c34)N2)cc1 | 0 | 52* | -3 | -5 | -3 | 4
CN1CCN(CC(O)(c2ccc(Cl)cc2)c2ccc(Cl)cc2)CC1 | -2 | -7 | -4 | 1 | 3 | 1
Cc1ccc2nc3n(c(=O)c2c1)-c1ccc(Cl)cc1C(=O)NC3Cc1ccccc1 (stereo not given) | 8 | -7 | -10 | -6 | 11 | /
CC(C)n1nnnc1SCC(=O)N1N=C(c2cccs2)CC1c1cccs1 (stereo not given) | 4 | 11 | 3 | -2 | -9 | /
COc1ccc2oc(C(=O)OCC(=O)N3CCN(S(=O)(=O)c4ccc(C)cc4)CC3)c(C)c2c1 | 0 | 31* | -10 | -3 | 6 | -3
CCOc1ncccc1C(=O)N1CCN(c2cc(Cl)ccc2C)CC1 | 8 | -1 | 28* | -1 | 3 | 2
O=C(N/N=C/c1c[nH]c2ccccc12)c1sc2ccccc2c1Cl | -18 | 33* | 0 | -8 | -2 | 14
CCOc1ccc(S(=O)(=O)Nc2cccc(C(=O)NCC(c3ccco3)N3CCCC3)c2)cc1 (stereo not given) | 11 | 0 | -3 | -5 | -4 | /
O=C(Nc1ccc(N2CCN(C(=O)c3ccccc3)CC2)cc1)c1cccnc1 | -5 | -4 | 3 | -2 | 5 | -1
O=C(OC1CCOC1=O)C1CCN(S(=O)(=O)c2ccccc2)CC1 (stereo not given) | 1 | 0 | -6 | -1 | -3 | /
N=C1/C(=C\c2ccc(-c3cc(Cl)cc(Cl)c3)o2)C(=O)N=C2SC=C(c3ccccc3)N12 | -15 | 23 | -8 | -5 | -13 | 5
CC(CCc1ccccc1)NCc1ccncc1 (stereo not given) | 1 | -4 | -3 | -3 | -13 | 13
CCn1c(/C=C/c2c[nH]c3ccccc23)nc2ccccc2c1=O | 7 | 44* | -4 | -3 | -4 | 3
CCOc1ccccc1C(=O)Oc1cc(C)[nH]c(=O)c1[N+](=O)[O-] | 8 | -1 | -6 | 2 | -1 | 0
Nc1c(C(=O)Nc2ccccc2F)sc2nc(-c3ccco3)ccc12 | -15 | 37* | -11 | -10 | -20 | 3
O=C(Nc1nc(-c2ccco2)c(-c2ccco2)s1)c1c(F)cccc1Cl | -11 | -2 | -21 | -17 | -32 | /
COc1ccc(-c2cc(C(=O)N3CCN(C(=O)c4ccccc4F)CC3)[nH]n2)cc1 | -1 | 30* | 10 | 6 | 0 | 0
O=C(NNC(=O)c1cc2cc(Br)ccc2oc1=O)c1ccc(O)cc1O | 1 | 34* | -4 | -4 | -6 | 1
CC(C)Oc1cccc(C(=O)NC(=S)N2CCN(c3ccc(C(F)(F)F)cc3[N+](=O)[O-])CC2)c1 | -12 | 0 | 8 | -8 | -3 | 3
CNC(=O)N(O)C1N(/N=C/c2ccc(SC)cc2)C(=S)SC1(C)C (stereo not given) | 11 | -1 | 5 | -1 | 0 | -3
CCc1nc(Nc2ccc3c(c2)OCO3)c2oc3ccccc3c2n1 | -3 | 31* | 8 | 5 | -13 | 3
